The results in this text go back to ChEMBL document CHEMBL1148335, “Design and synthesis of potent inhibitors of the malaria aspartyl proteases plasmepsin I and II. Use of solid-phase synthesis to explore novel statine motifs” (J Med Chem, 2004).

One experiment has as its target Plasmepsin II (Plasmodium falciparum, UniProt P46925). The experiment can be described thus: In vitro inhibition of aspartic protease plasmepsin (Plm) II of Plasmodium falciparum. The essentials:
(§1)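 Fluorogenic DABCYL-Glu-Arg-Nle-Phe-Leu-Ser-Phe-Pro-EDANS substrate at 3 µM in 100 mM sodium acetate pH 4.5, 10% glycerol, 0.01% Tween 20. Inhibitors were serially diluted in DMSO and added just before substrate, at 1% final DMSO. Fluorescence increase was read over a linear 10 min. IC50 came from a competitive Langmuir fit, and Ki = IC50/(1+[S]/Km), with Km from Michaelis-Menten.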

The target of the next experiment is Cathepsin D (Homo sapiens, UniProt P07339). The experiment can be described thus: In vitro inhibition of human liver cathepsin D. The essentials:
as §1

For a further experiment, the target named is Plasmepsin I (Plasmodium falciparum, UniProt P39898). The experiment can be described thus: In vitro inhibition of aspartic protease plasmepsin-1 (Plm) of Plasmodium falciparum. The essentials:
as §1

Experiment [1] concerns Plasmodium falciparum. The experiment can be described thus: Growth inhibition of Plasmodium falciparum infected human erythrocytes at 5 uM. The class given is functional. The essentials:
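P. falciparum clone 3D7 was used as a highly synchronous early-trophozoite culture at ~1% haematocrit and 1% parasitaemia, with [3H]hypoxanthine at 10 µCi/ml. Compound was added at 1–5 µM final, with DMSO at most 1% v/v. Cultures grew 37 °C, 30 h, to schizonts, then were harvested onto filters for β-counting. Radioactivity was expressed relative to DMSO-only wells, from four independent experiments.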

In experiment [2] the test system is Plasmodium falciparum. The experiment can be described thus: Growth inhibition of Plasmodium falciparum infected human erythrocytes at 20 uM. The experiment is classed as functional.

Chain of Cathepsin D (P07339 65-162 limits assumed): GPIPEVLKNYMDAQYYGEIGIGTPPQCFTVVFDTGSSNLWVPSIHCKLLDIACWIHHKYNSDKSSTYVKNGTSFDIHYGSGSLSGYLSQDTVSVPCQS
Chain of Cathepsin D (P07339 169-412 limits assumed): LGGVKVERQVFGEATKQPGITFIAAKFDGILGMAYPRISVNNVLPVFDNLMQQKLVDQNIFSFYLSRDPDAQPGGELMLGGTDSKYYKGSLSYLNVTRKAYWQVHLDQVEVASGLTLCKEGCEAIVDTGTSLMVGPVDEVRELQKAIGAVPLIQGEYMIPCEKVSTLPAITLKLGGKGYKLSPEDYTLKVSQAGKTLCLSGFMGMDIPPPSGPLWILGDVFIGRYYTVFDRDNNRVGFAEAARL
Chain of Plasmepsin I (P39898 whole entry): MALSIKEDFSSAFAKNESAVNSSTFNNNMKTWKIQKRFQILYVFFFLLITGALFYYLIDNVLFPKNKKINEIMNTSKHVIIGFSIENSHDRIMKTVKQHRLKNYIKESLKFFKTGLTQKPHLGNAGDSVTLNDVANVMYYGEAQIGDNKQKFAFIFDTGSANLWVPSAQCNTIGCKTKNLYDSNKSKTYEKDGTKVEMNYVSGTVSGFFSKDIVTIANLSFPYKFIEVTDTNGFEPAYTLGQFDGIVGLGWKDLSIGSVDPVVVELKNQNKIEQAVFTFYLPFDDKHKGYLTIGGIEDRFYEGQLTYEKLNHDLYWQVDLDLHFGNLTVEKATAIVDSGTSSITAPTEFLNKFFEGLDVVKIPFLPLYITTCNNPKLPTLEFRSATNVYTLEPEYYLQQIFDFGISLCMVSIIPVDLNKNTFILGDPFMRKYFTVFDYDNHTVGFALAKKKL
Chain of Plasmepsin II (P46925 whole entry): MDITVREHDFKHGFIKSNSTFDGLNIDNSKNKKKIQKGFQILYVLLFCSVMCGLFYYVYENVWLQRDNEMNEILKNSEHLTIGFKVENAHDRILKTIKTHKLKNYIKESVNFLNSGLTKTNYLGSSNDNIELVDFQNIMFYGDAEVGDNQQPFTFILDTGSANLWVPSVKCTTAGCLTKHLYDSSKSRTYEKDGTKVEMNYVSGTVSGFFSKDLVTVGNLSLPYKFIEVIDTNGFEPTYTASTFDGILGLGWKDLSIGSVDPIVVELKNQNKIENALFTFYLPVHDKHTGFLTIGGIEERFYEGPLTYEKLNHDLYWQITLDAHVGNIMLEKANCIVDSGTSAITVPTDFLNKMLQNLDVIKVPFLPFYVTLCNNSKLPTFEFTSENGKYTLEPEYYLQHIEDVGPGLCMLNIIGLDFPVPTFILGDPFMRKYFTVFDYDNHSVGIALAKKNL

As to `CC(C)[C@H](NC(=O)c1ccccn1)C(=O)N[C@@H](COCc1ccc(Br)cc1)[C@@H](O)CC(=O)NCc1ccc(C#N)cc1`, the Ki at Plasmepsin II amounted to 256 nM; at Cathepsin D it was 623 nM; on Plasmepsin I, 53 nM.

Take `CC(C)C[C@H](NC(=O)[C@H](C)NC(=O)C[C@H](O)[C@H](COCc1ccc(Br)cc1)NC(=O)c1ccc(Cl)c(Cl)c1)C(N)=O`: the Ki on Plasmepsin II was determined as 91 nM; on Cathepsin D, 1810 nM; on Plasmepsin I, 32 nM.

For `CC(C)C[C@H](NC(=O)[C@H](C)NC(=O)C[C@H](O)[C@H](COCc1ccc(Br)cc1)NC(=O)CC(c1ccccc1)c1ccccc1)C(N)=O`, the Ki at Plasmepsin II amounted to 284 nM; at Cathepsin D, 100 nM; on Plasmepsin I it was 40 nM.

Turning to `CC(C)[C@H](NC(=O)c1ccccn1)C(=O)N[C@@H](COCc1ccc(Br)cc1)[C@@H](O)CC(=O)NCCCc1ccccc1`, the inhibition constant (Ki) on Plasmepsin II turned out to be 30 nM; on Cathepsin D, 459 nM; on Plasmepsin I, 5.4 nM.

Turning to `CC(C)[C@H](NC(=O)c1ccccn1)C(=O)N[C@@H](COCc1ccc(Br)cc1)[C@@H](O)CC(=O)NCCNc1ccccc1`, the Ki on Plasmepsin II worked out at 74 nM; at Cathepsin D it was 265 nM; at Plasmepsin I it was 8.9 nM. Moreover, in the experiment with Plasmodium falciparum [1], the inhibition at 5 µM was found to be 25%.

Regarding `CC(C)C[C@H](NC(=O)[C@H](C)NC(=O)C[C@H](O)[C@H](COCc1ccc(Br)cc1)NC(=O)Cc1cccs1)C(N)=O`, the inhibitory constant (Ki) on Plasmepsin II turned out to be 348 nM; at Cathepsin D, 35 nM; on Plasmepsin I it was 24 nM.

`CCCCNC(=O)C[C@H](O)[C@H](COCc1ccc(Br)cc1)NC(=O)[C@@H](NC(=O)c1ccccn1)C(C)C`: the Ki on Plasmepsin II is 68 nM; at Cathepsin D, 473 nM; on Plasmepsin I it was 8.1 nM.

`CC(C)C[C@H](NC(=O)[C@H](C)NC(=O)C[C@H](O)[C@H](COCc1ccc(Br)cc1)NC(=O)c1ccc2c(c1)OCO2)C(N)=O`: the results for the Ki on Plasmepsin II, on Cathepsin D and on Plasmepsin I were 131 nM, over 5900 nM and 29 nM, respectively.

The molecule `CC(C)C[C@H](NC(=O)[C@H](C)NC(=O)C[C@H](O)[C@H](Cc1ccccc1)NC(=O)[C@@H](NC(=O)c1ccccn1)C(C)C)C(N)=O` gave an inhibition at 20 µM in the experiment on Plasmodium falciparum [2] of 54%.

Consider `CC(C)C[C@H](NC(=O)[C@H](C)NC(=O)C[C@H](O)[C@H](CCc1ccccc1)NC(=O)[C@@H](NC(=O)c1ccccn1)C(C)C)C(N)=O`, for which the Ki on Plasmepsin II is 46 nM; at Cathepsin D, 980 nM; on Plasmepsin I, 27 nM. This molecule displayed an inhibition at 5 µM with Plasmodium falciparum [1] of 41%.

As for `COc1cccc(CCNC(=O)C[C@H](O)[C@H](COCc2ccc(Br)cc2)NC(=O)c2c(F)cc(F)cc2F)c1`, the Ki on Plasmepsin II was 390 nM; at Cathepsin D, over 5900 nM; on Plasmepsin I, 619 nM.

Regarding `CC(C)C[C@H](NC(=O)[C@H](C)NC(=O)C[C@H](O)[C@H](COCc1ccc(Br)cc1)NC(=O)c1c(F)cc(F)cc1F)C(N)=O`, the Ki on Plasmepsin II is 10 nM; on Cathepsin D it was over 4000 nM; on Plasmepsin I, 3.4 nM.

As to `CC(C)C[C@H](NC(=O)[C@H](C)NC(=O)C[C@H](O)[C@H](COCc1ccc(Br)cc1)NC(=O)C(c1ccccc1)c1ccccc1)C(N)=O`, the Ki at Plasmepsin II was found to be 139 nM; on Cathepsin D, 52 nM; on Plasmepsin I, 57 nM. The same molecule showed an inhibition at 5 µM in the experiment with Plasmodium falciparum [1] of 10%.

In the case of `CC(C)C[C@H](NC(=O)[C@H](C)NC(=O)C[C@H](O)[C@H](COCc1ccccc1)NC(=O)[C@@H](NC(=O)c1ccccn1)C(C)C)C(N)=O`, the inhibition constant Ki amounted to 11 nM on Plasmepsin II, 41 nM at Cathepsin D and 5.4 nM at Plasmepsin I. The same molecule showed an inhibition at 5 µM in the experiment with Plasmodium falciparum [1] of 37%.

Turning to `CC(C)[C@H](NC(=O)c1ccccn1)C(=O)N[C@@H](COCc1ccc(Br)cc1)[C@@H](O)CC(=O)NCc1ccccc1`, the results for the Ki at Plasmepsin II, on Cathepsin D and on Plasmepsin I were 41 nM, 586 nM and 3.9 nM, respectively.

For `COc1cccc(CCNC(=O)C[C@H](O)[C@H](COCc2ccc(Br)cc2)NC(=O)[C@@H](NC(=O)c2ccccn2)C(C)C)c1`, the inhibition constant Ki turned out to be 29 nM at Plasmepsin II, 140 nM at Cathepsin D and 6.7 nM at Plasmepsin I. Besides, testing at 5 µM with Plasmodium falciparum [1] gave an inhibition of 25%.

As for `COCCCNC(=O)C[C@H](O)[C@H](COCc1ccc(Br)cc1)NC(=O)[C@@H](NC(=O)c1ccccn1)C(C)C`, the figures for the Ki at Plasmepsin II, at Cathepsin D and on Plasmepsin I were 248 nM, over 4000 nM and 49 nM, respectively.

Take `CC(C)C[C@H](NC(=O)[C@H](C)NC(=O)C[C@H](O)[C@H](COCc1ccc(Br)cc1)NC(=O)[C@@H](NC(=O)c1ccccn1)C(C)C)C(N)=O`: the Ki came out at 2.2 nM at Plasmepsin II, 4.9 nM at Cathepsin D and 0.5 nM at Plasmepsin I.

Consider `CC(C)C[C@H](NC(=O)[C@H](C)NC(=O)C[C@H](O)[C@H](COCc1ccc(Br)cc1)NC(=O)[C@@H]1Cc2ccccc2N1)C(N)=O`, for which the values for the Ki at Plasmepsin II, at Cathepsin D and on Plasmepsin I were 144 nM, 322 nM and 59 nM, respectively. In the experiment on Plasmodium falciparum [1], this molecule returned an inhibition at 5 µM of 16%.

Turning to `CC(C)C[C@H](NC(=O)[C@H](C)NC(=O)C[C@H](O)[C@H](COCc1ccc(Br)cc1)NC(=O)[C@H](NC(=O)c1ccccn1)C(C)C)C(N)=O`, the Ki on Plasmepsin II came to 15 nM; on Cathepsin D, 41 nM; at Plasmepsin I it was 6.4 nM. For the same molecule, in the experiment with Plasmodium falciparum [1], testing at 5 µM gave an inhibition of 50%.

Turning to `CC(C)[C@H](NC(=O)c1ccccn1)C(=O)N[C@@H](COCc1ccc(Br)cc1)[C@@H](O)CC(=O)NC1CCCCC1`, the figures for the Ki at Plasmepsin II, at Cathepsin D and on Plasmepsin I were 25 nM, 217 nM and 4.1 nM, respectively. For the same molecule, at 5 µM the inhibition in the experiment with Plasmodium falciparum [1] was 21%.

Turning to `O=C(C[C@H](O)[C@H](COCc1ccc(Br)cc1)NC(=O)c1c(F)cc(F)cc1F)NC1CCCCC1`, the Ki at Plasmepsin II was 230 nM; at Cathepsin D, over 5900 nM; at Plasmepsin I it was 822 nM.
